# Variants at the floor of the assay were thinned out.
# B1: tRNA (parent)
# chain: GUUCCGUUGGCGUAAUGGUAACGCGUCUCCCUCCUAAGGAGAAGACUGCGGGUUCGAGUCCCGUACGGAACG
# Variants of: B1
# Test: yeast fitness relative to wild type (ratio to wild type); higher = fitter; tRNA-Arg(CCU), competitive growth, 37 C, YPD
# Outline: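 Variants of the tRNA-Arg(CCU) gene, chemically synthesised with a 3% per-site mutation rate at 69 sites, were placed at the native genomic locus in Saccharomyces cerevisiae. The pooled strains were competed in YPD at 37°C for 24 hours in six parallel replicates. Gene amplicons from the start population and from each end population were read by 100-nucleotide paired-end sequencing. Darwinian fitness relative to wild type came from changes in genotype frequencies; genotypes needed ≥ 100 starting reads, and estimates < 0.5 were set to 0.5.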
row,Variant,yeast fitness
1,GUUCCGUCGGCGUAAUGGUAACGCGUCUCCCUCCUAAGGAGAAGCCUGCGGGUUCGAGUCCCGUACGGAACG [U8C A45C],0.802
2,GUUCCGUCGGCGUAAUGGUAACGCGUGUCCCUCCUAAGGAGGAGACUGCGGGUUCGAGUCCCGUACGGAACG [U8C C27G A42G],≤ 0.5
3,GUUCCGUCAGCGUAAUGGUAAGGCGUCUCCCGCCUAAGGAGAAGACUGCGCGUUCGAGUCCCGAAUGGCACG [U8C G9A C22G U32G G51C U64A C66U A69C],≤ 0.5
4,GUUCCGUCGGCGUUAUGGUAACGCGUCUCCCUCCUAAGGAGAAGACUGCGGGUUCGAGUCCCGUACGGAACG [U8C A14U],0.805
5,GUUCCGUCGGCGUAAUGGUAAUGCGUCUCCCCCCUAAGGAGAAGAGUGCGGGGUCGAGUCCCGUACGCAACG [U8C C22U U32C C46G U53G G68C],≤ 0.5
6,GUUCCGUCGGCGUAAUGGUAACGCGUCUCCCUCGUAAGGAGAAGACUCCGGGUUCGAGCACCGUGCGGAACG [U8C C34G G48C U59C C60A A65G],≤ 0.5
7,GUUCCGUCGGCGUAAUGGUAACGCGUCUCCCUCUUAAGGAGAAGACUGCGGGUUCGAGUCCCGUACGGAACG [U8C C34U],0.728
8,GUUCCGUCGGCGUAAUGGUAACGCGUCUACCUCCUAAGGAGAAGACUGCGGGUACGAGUCCCGUACGGAACG [U8C C29A U54A],≤ 0.5
9,GUUCCGUCGGCGUAAUGGUAACGCGUCUCCCUCCUAAGGAGACGACUGCGGGUUCGAGUCCCGUAGGGAACG [U8C A43C C66G],≤ 0.5
10,GUUCCGUCGGUGUAAUGGUAACGCGUCUACCUCCUAAGGAGAAGACUGCGGGUUCGAGUCCCGUACGGAACG [U8C C11U C29A],≤ 0.5
11,GUUCCGUCGGCGUAAUGGUAACGCGUCUCCCUCCUAAGGAGCAGACUGCGGGUUCGAGUCCCGUACGGAACG [U8C A42C],0.857
12,GUUCCGUCGGCGUAAUGGUAAAGCGUCUCCCUCCUAAGGAGUAGACUGCGGGUCCGAGUCCCGUAGGGAACG [U8C C22A A42U U54C C66G],≤ 0.5
13,GUUCCGUCGGCGUAAUGGUAACGCGUCUCCUUCCUAAGGAGAAGAAUGAGGGUUCGAGUCCCGUACGGAACG [U8C C31U C46A C49A],≤ 0.5
14,GUUCCGUCGGCGUAAUGGUAACGCGUCUCUCUCCUAAGGAGAAGACAGCGGGUUCGAGUCCCGUACCGAACG [U8C C30U U47A G67C],≤ 0.5
15,GUUCCGUCGGCGUAAUGGUAACGCGUUUCCCUCGUAAGGAGAAGACUGCGGGUUCGAGUACCGUACGGAACG [U8C C27U C34G C60A],0.503
16,GUUCCGUCGGCGUAAUGGUAACGCGUCUACCUCGUGAGGCGAAGACAGCGGGUUCGAGUCCCGCACGGAACG [U8C C29A C34G A36G A40C U47A U64C],≤ 0.5
17,GUUCCGUCGGCGUAAUGGUAACGCGUCUCGGUCCUAAGGAGAAGACUGCGGGUUCGAGUCCCGUACGGAACG [U8C C30G C31G],0.58
18,GUUCCGUCGGCGUAAUGGUAACGGGUCUCCCUCCUAACGAGAAGACUGCGGGGUCGAGUCCCGUACGGAACG [U8C C24G G38C U53G],0.635
19,GUUCCGUCGGCGUAAUGGUAAUCCGUCUCCCUGCUAAGGAGAAGACUGUGGGUUCGAGUCCCGUACGGAACG [U8C C22U G23C C33G C49U],≤ 0.5

row,Variant,yeast fitness
1,GUUCCGUCGGUGUAAUGAUUAGGCGUCUCCGUCCUAAGGAGAAGACUGCGGGUUCGAGUCCCGUACGGAACG [U8C C11U G18A A20U C22G C31G],≤ 0.5
2,GUUCCGUCGGCGUCAUGGUAACGCGUCUCCCUCCUAAGGAGAAGACUGCGGGUUUGAGUCGGGUACGGAACG [U8C A14C C55U C61G C62G],≤ 0.5
3,GUUCCGUCGGCGUAAUGGUAACGAGUCUCCCUCCGAAGGAGAAGACUGCGGAUUCGAGUCCCGAACGGAACG [U8C C24A U35G G52A U64A],≤ 0.5
4,GUUCCGUCGGCGUGAUGGUAACGCGUCUCCCUCCUAAGGAGAAGACUGCGGGUUCCAGUCCCGUACGGAACG [U8C A14G G56C],≤ 0.5
5,GUUCCGUCGGCGUAUUGGUAACGCAUCUCCCUCGUAAGGAGAAGACUGCGGGUUCGACUCCCGUACGGAACG [U8C A15U G25A C34G G58C],≤ 0.5
6,GUUCCGUCGGCGUCAUGGUAACGGGUCUCCCUCCUAAGGAGAAGACUGCGGGUUCGAGUCCCGUACGAAACG [U8C A14C C24G G68A],≤ 0.5
7,GUUCCGUAGGCGUAAUGGUAACGCGUCUCCCUCCUAAGGAGAAGACUGCGGGUAUGAGUCCCGUACGAUACG [U8A U54A C55U G68A A69U],0.507
8,GUUCCGUCGGCGUAAUGGUAACGCGUCUCCCUCCUAAGGAGAAGACUGGGGGUUCGAGUCCAGUACGGAACG [U8C C49G C62A],≤ 0.5
9,GUUCCGUCGGCGUAAUGGUAACGCGUGUCCCUCCUAAGGAGGAGACUGCGGGUUCGAGUUCCGAAAGAGACG [U8C C27G A42G C60U U64A C66A G68A A69G],0.543
10,GUUCCGUCGGCGUAAUGGUAAAGCGUCUCCCUGCUAAGCAGAAGAUUGCGGGUUCGAGUCCCGUAUGGAACG [U8C C22A C33G G39C C46U C66U],0.536
11,GUUCCGUCGGCGUAAUGGUAACGCGUCUCCGUCCUAAGGAGAAGACUGCGAGUUCGAGUCCCGUACGCAACG [U8C C31G G51A G68C],≤ 0.5
12,GUUCCGUCGGUGUAAUGGUAAGGCGUCUCCCUCCUAAGGAGAAGACUGCGGGUUGGAGUCCCCUACGGAACG [U8C C11U C22G C55G G63C],≤ 0.5
13,GUUCCGUCGGCGUAAUGGUAACGCGUAUCCCUCCUAAGGAGAAGACUGCGGAUUCGAGUCCGGUACGGGACG [U8C C27A G52A C62G A69G],≤ 0.5
14,GUUCCGUCGGCGUAAUGGUAACGCGUCUCCCUCCUAAGGGGACGACUGCGGGUUCGAGUCCCGUACGGAACG [U8C A40G A43C],0.732
15,GUUCCGUCGGCGUAAUGGUAUCGCGUCUCCCUCAUAAGGCGAAGACUGCGGGUUCGAGUCCCGUACAGAACG [U8C A21U C34A A40C G67A],≤ 0.5
16,GUUCCGUCGGCGUAGAGGUAACGCGUCUCCCUCCUAAGGAGAAGAUUGCGGGUCCGAGUCCCGUACGGAACG [U8C A15G U16A C46U U54C],0.601
17,GUUCCGUCGGCGUAAUGGUAUCGCGUCUCCCACCUAAGGAGAAGACUGCGGGUUGGAGUCCCGUACGGAACG [U8C A21U U32A C55G],0.517
18,GUUCCGUCGGCGUAAUGGUAUCGCGUCUCCCUCCUAAGGAGAAGACUGCGGGUUCGAGUCCCGUACGGAACG [U8C A21U],0.802
19,GUUCCGUCGGCGUAAUGGUAACGAGUCUCCCUCCUAAGGAGAAGACUGUGGGUUCGAGUCCCGUACGGAACG [U8C C24A C49U],≤ 0.5
